Each block holds one molecule with its values, some of them ahead of it. Activity calls are given as the source filed them. No cut-off for these calls is given here.
Legend:
Streptomyces [1] = assay: Antibacterial activity against Streptomyces 85E assessed as bald phenotype at 10 ug/disk after 30 hrs by hyphae formation inhibition assay; assay type: functional; conditions: read-out: IZ
In short: (§1)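 Mycelial fragments spread on minimal medium ISP 4 agar to form a lawn; compound-impregnated 6 mm paper disks placed on surface; incubated 30 h at 30 °C. Zone diameter recorded as clear (growth and sporulation inhibited) or bald (substrate hyphae without aerial hyphae); >9 mm counted active. Stocks in DMSO or methanol; solvent negative control, surfactin positive control.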

Streptomyces [2] = assay: Antibacterial activity against Streptomyces 85E assessed as bald phenotype at 5 ug/disk after 30 hrs by hyphae formation inhibition assay; assay type: functional; conditions: read-out: IZ; in short: as §1
Streptomyces [3] = assay: Antibacterial activity against Streptomyces 85E assessed as bald phenotype at 2.5 ug/disk after 30 hrs by hyphae formation inhibition assay; assay type: functional; conditions: read-out: IZ; in short: as §1
MCF7 [4] = assay: Antiproliferative activity against human MCF7 cells; assay type: functional, cell-based
In short: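 MCF-7 cells grown in IMEM with 5% FBS and penicillin/streptomycin at 37 °C, 5% CO2, plated in 96-well plates with compounds in DMSO at five concentrations. After 2 days, glutaraldehyde-fixed, crystal violet-stained, dye solubilised in Triton X-100, A560 minus A405 read. % growth relative to day-0 and DMSO wells; IC50 read graphically from dose–response curve, triplicate.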

Streptomyces [5] = assay: Antibacterial activity against Streptomyces 85E assessed as bald phenotype at 20 ug/disk after 30 hrs by hyphae formation inhibition assay; assay type: functional; conditions: read-out: IZ; in short: as §1
MCF7 [6] = assay: Cell cycle arrest in human MCF7 cells by accumulation at G1 phase at 10 uM by flow cytometry; assay type: functional, cell-based
In short: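 MCF-7 cells, 1 × 10^5 per well, held 2 days in serum-free, antibiotic-free, phenol red-free IMEM to induce G1 arrest. Compound or DMSO added 30 min before FBS to 5% final; serum-free wells as negative controls; U0126 50 µM comparator. After 24 h, cells fixed in ice-cold 80% ethanol, propidium iodide stained, phases measured by flow cytometry; n = 3.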

MCF7 [7] = assay: Cytotoxicity against human MCF7 cells at >10 uM; assay type: functional, cell-based
Streptomyces [8] = assay: Antibacterial activity against Streptomyces 85E assessed as clear zone at 20 ug/disk after 30 hrs by hyphae formation inhibition assay; assay type: functional; conditions: read-out: IZ; in short: as §1
Streptomyces [9] = assay: Antibacterial activity against Streptomyces 85E assessed as clear zone at 10 ug/disk after 30 hrs by hyphae formation inhibition assay; assay type: functional; conditions: read-out: IZ; in short: as §1
Streptomyces [10] = assay: Antibacterial activity against Streptomyces 85E assessed as clear zone at 5 ug/disk after 30 hrs by hyphae formation inhibition assay; assay type: functional; conditions: read-out: IZ; in short: as §1
Streptomyces [11] = assay: Antibacterial activity against Streptomyces 85E assessed as clear zone at 2.5 ug/disk after 30 hrs by hyphae formation inhibition assay; assay type: functional; conditions: read-out: IZ; in short: as §1

Compound: Oc1c(Br)c(Br)cc(Br)c1Oc1ccc(Br)cc1Br
- zone of inhibition at 10 µg/disc (Streptomyces [1]): 13 mm
- zone of inhibition at 5 µg/disc (Streptomyces [2]): 11 mm
- zone of inhibition at 2.5 µg/disc (Streptomyces [3]): 10 mm
- IC50 (MCF7 [4]): 7.52 µM
- zone of inhibition at 20 µg/disc (Streptomyces [5]): 14 mm

Compound: Oc1cc(Br)cc(Br)c1Oc1ccc(Br)cc1Br
- IC50 (MCF7 [4]): 2.84 µM
- Activity (MCF7 [6]): Active
- Activity (MCF7 [7]): Active
- zone of inhibition at 20 µg/disc (Streptomyces [8]): 20 mm
- zone of inhibition at 10 µg/disc (Streptomyces [9]): 17 mm
- zone of inhibition at 5 µg/disc (Streptomyces [10]): 16 mm
- zone of inhibition at 2.5 µg/disc (Streptomyces [11]): 13 mm

- IC50 (MCF7 [4]): 6.89 µM
Compound: Oc1c(Br)ccc(Br)c1Oc1ccc(Br)cc1Br
- zone of inhibition at 5 µg/disc (Streptomyces [2]): 11 mm
- zone of inhibition at 2.5 µg/disc (Streptomyces [3]): 10 mm
- zone of inhibition at 20 µg/disc (Streptomyces [8]): 14 mm
- zone of inhibition at 10 µg/disc (Streptomyces [9]): 13 mm

- IC50 (MCF7 [4]): 6.96 µM
Compound: Oc1c(Br)c(Br)cc(Br)c1Oc1ccccc1Br
- zone of inhibition at 20 µg/disc (Streptomyces [8]): 20 mm
- zone of inhibition at 10 µg/disc (Streptomyces [9]): 18 mm
- zone of inhibition at 5 µg/disc (Streptomyces [10]): 13 mm
- zone of inhibition at 2.5 µg/disc (Streptomyces [11]): 12 mm

Compound: Oc1c(Br)c(Br)c(Br)c(Br)c1Oc1ccc(Br)cc1Br
- zone of inhibition at 5 µg/disc (Streptomyces [2]): 12 mm
- zone of inhibition at 2.5 µg/disc (Streptomyces [3]): 12 mm
- IC50 (MCF7 [4]): 9.48 µM
- zone of inhibition at 20 µg/disc (Streptomyces [8]): 15 mm
- zone of inhibition at 10 µg/disc (Streptomyces [9]): 13 mm

Compound: Oc1c(Br)cc(Br)c(Br)c1Oc1ccc(Br)cc1Br
- zone of inhibition at 10 µg/disc (Streptomyces [1]): 2 mm
- zone of inhibition at 5 µg/disc (Streptomyces [2]): 15 mm
- zone of inhibition at 2.5 µg/disc (Streptomyces [3]): 13 mm
- IC50 (MCF7 [4]): 8.73 µM
- zone of inhibition at 20 µg/disc (Streptomyces [8]): 12 mm
- zone of inhibition at 10 µg/disc (Streptomyces [9]): 12 mm
- zone of inhibition at 20 µg/disc (Streptomyces [5]): 3 mm

Compound: Oc1c(Br)cc(Br)cc1Oc1ccc(Br)cc1Br
- zone of inhibition at 10 µg/disc (Streptomyces [1]): 13 mm
- zone of inhibition at 5 µg/disc (Streptomyces [2]): 12 mm
- zone of inhibition at 2.5 µg/disc (Streptomyces [3]): 10 mm
- IC50 (MCF7 [4]): 8.9 µM
- zone of inhibition at 20 µg/disc (Streptomyces [8]): 13 mm

- IC50 (MCF7 [4]): 7.23 µM
Compound: Oc1c(Oc2ccc(Br)cc2Br)ccc(Br)c1Br
- zone of inhibition at 10 µg/disc (Streptomyces [1]): 14 mm
- zone of inhibition at 5 µg/disc (Streptomyces [2]): 13 mm
- zone of inhibition at 2.5 µg/disc (Streptomyces [3]): 10 mm
- zone of inhibition at 20 µg/disc (Streptomyces [8]): 13 mm

- IC50 (MCF7 [4]): 8.69 µM
Compound: COc1c(O)c(Oc2ccc(Br)cc2Br)c(Br)c(Br)c1Br
- zone of inhibition at 10 µg/disc (Streptomyces [1]): 12 mm
- zone of inhibition at 5 µg/disc (Streptomyces [2]): 11 mm
- zone of inhibition at 2.5 µg/disc (Streptomyces [3]): 10 mm
- zone of inhibition at 20 µg/disc (Streptomyces [5]): 12 mm
